Experimental data taken from ChEMBL document CHEMBL1123544, “Syntheses of 5,6,7- and 5,7,8-trioxygenated 3',4'-dihydroxyflavones having alkoxy groups and their inhibitory activities against arachidonate 5-lipoxygenase” (J Med Chem, 1986).

These compounds were tested against T1, Polyunsaturated fatty acid 5-lipoxygenase (Rattus norvegicus, UniProt P12527) (assay: Ability to inhibit 5-lipoxygenase in rat basophilic leukemia cells.).
T1 sequence (P12527 whole entry): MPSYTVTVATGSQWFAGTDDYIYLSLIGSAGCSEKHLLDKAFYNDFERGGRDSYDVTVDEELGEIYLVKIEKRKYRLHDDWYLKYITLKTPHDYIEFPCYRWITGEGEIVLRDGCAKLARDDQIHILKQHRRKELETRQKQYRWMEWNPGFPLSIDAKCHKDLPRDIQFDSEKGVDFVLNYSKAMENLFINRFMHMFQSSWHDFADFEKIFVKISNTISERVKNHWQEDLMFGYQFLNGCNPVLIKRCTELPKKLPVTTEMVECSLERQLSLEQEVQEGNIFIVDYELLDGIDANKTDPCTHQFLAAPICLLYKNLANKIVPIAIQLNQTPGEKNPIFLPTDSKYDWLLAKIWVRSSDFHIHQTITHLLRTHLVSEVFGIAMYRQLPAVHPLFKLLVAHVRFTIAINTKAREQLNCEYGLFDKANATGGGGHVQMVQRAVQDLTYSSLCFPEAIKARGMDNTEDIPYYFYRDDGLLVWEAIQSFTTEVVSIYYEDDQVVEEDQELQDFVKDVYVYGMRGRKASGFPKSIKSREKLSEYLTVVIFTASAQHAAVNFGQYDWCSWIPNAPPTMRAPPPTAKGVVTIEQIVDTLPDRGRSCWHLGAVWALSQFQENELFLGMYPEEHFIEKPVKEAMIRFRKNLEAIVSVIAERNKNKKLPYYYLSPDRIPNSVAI
Assay type: cell-based, RBL-1
In short: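 Enzyme: RBL cell sonicate high-speed supernatant, 25–50% ammonium sulfate cut, desalted on Sephadex G-25 (68 μg protein). Compound in ethanol preincubated 5 min with enzyme. Reaction started with 25 μM [1-14C]arachidonic acid, 30 °C for 5 min in 50 mM potassium phosphate pH 7.4 with 2 mM ATP and 2 mM CaCl2. Radio-TLC of 5-HPETE; IC50 from concentration series.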
`CCCCCCCCOc1c(OC)c(OC)cc2oc(-c3ccc(O)c(O)c3)cc(=O)c12` showed an IC50 of 19 nM.
Work on `CCCCCCCCCCCCOc1c(OC)cc(OC)c2c(=O)cc(-c3ccc(O)c(O)c3)oc12` yielded an IC50 of 110 nM.
`CCCCCCCCCCCCOc1c(OC)cc(O)c2c(=O)cc(-c3ccc(O)c(O)c3)oc12` showed an IC50 of 110 nM.
Work on `COc1cc(OC)c2c(=O)cc(-c3ccc(O)c(O)c3)oc2c1OC` yielded an IC50 of 430 nM.
In the case of `CCCCCCCCCCOc1c(OC)cc2oc(-c3ccc(O)c(O)c3)cc(=O)c2c1O`, the IC50 is reported as 11 nM.
With `CCCCCOc1c(OC)c(OC)cc2oc(-c3ccc(O)c(O)c3)cc(=O)c12` the IC50 was 32 nM.
For `CCCCCCOc1c(OC)cc2oc(-c3ccc(OC(C)=O)c(OC(C)=O)c3)cc(=O)c2c1OC`, the IC50 was 50 nM.
Work on `COc1cc2oc(-c3ccc(OC(C)=O)c(OC(C)=O)c3)cc(=O)c2c(OC)c1OC` yielded an IC50 of 1000 nM.
`CCCCCCCCCCCCOc1cc(OC)c(OC)c2oc(-c3ccc(O)c(O)c3)cc(=O)c12` was tested, and the IC50 was 22 nM.
With `CCCCCCCCCCCCOc1c(OC)cc2oc(-c3ccc(O)c(O)c3)cc(=O)c2c1OC` the IC50 was 30 nM.
In the case of `CCCCCCCCCCCCCCCCCCOc1c(OC)cc2oc(-c3ccc(OC(C)=O)c(OC(C)=O)c3)cc(=O)c2c1OC`, the IC50 is reported as 10000 nM.
For `CCCCCCCCCCCCCCOc1c(OC)c(OC)cc2oc(-c3ccc(O)c(O)c3)cc(=O)c12`, the IC50 was 28 nM.
In the case of `COc1cc2oc(-c3ccc(O)c(O)c3)cc(=O)c2c(O)c1OC` [CIRSILIOL], the IC50 is reported as 95 nM.
In the case of `CCCCCCCCCCCCCCCCOc1c(OC)c(OC)cc2oc(-c3ccc(O)c(O)c3)cc(=O)c12`, the IC50 is reported as 140 nM.
In the case of `COc1cc2oc(-c3ccc(O)c(O)c3)cc(=O)c2c(OC)c1OCCC(C)C`, the IC50 is reported as 26 nM.
With `CCCCCCCCOc1c(OC)cc2oc(-c3ccc(O)c(O)c3)cc(=O)c2c1OC` the IC50 was 22 nM.
In the case of `CCCCCOc1c(OC)cc2oc(-c3ccc(O)c(O)c3)cc(=O)c2c1OC`, the IC50 is reported as 35 nM.
In the case of `CCCCCCCCCCCCOc1cc2oc(-c3ccc(O)c(O)c3)cc(=O)c2c(O)c1OC`, the IC50 is reported as 140 nM.
With `COc1cc(O)c2c(=O)cc(-c3ccc(O)c(O)c3)oc2c1OC` the IC50 was 110 nM.
`COc1cc2oc(-c3ccc(O)c(O)c3)cc(=O)c2c(OC)c1OC` showed an IC50 of 240 nM.
Work on `CCCCCCCCCCCCOc1c(OC)c(OC)cc2oc(-c3ccc(O)c(O)c3)cc(=O)c12` yielded an IC50 of 18 nM.
`CCCCCCCCCCCCCCOc1c(OC)cc2oc(-c3ccc(O)c(O)c3)cc(=O)c2c1OC` was tested, and the IC50 was 70 nM.
`CCCCCCCCCCCCCCCCCCOc1c(OC)cc2oc(-c3ccc(O)c(O)c3)cc(=O)c2c1O` was tested, and the IC50 was 10000 nM.
Compound `CCCCCCCCCCOc1c(OC)cc2oc(-c3ccc(OC(C)=O)c(OC(C)=O)c3)cc(=O)c2c1OC` has an IC50 of 30 nM.
`CCCCCCOc1c(OC)cc2oc(-c3ccc(O)c(O)c3)cc(=O)c2c1OC` was tested, and the IC50 was 14 nM.
Compound `CCCCCOc1c(OC)cc2oc(-c3ccc(O)c(O)c3)cc(=O)c2c1O` has an IC50 of 22 nM.
In the case of `CCCCCCCCCCCCCCCCOc1c(OC)cc2oc(-c3ccc(O)c(O)c3)cc(=O)c2c1OC`, the IC50 is reported as 1500 nM.
`CCCCOc1c(OC)cc2oc(-c3ccc(O)c(O)c3)cc(=O)c2c1OC` gave an IC50 of 52 nM.
Compound `CCCCCCCCCCOc1c(OC)c(OC)cc2oc(-c3ccc(O)c(O)c3)cc(=O)c12` has an IC50 of 18 nM.
`CCCCCCCCCCCCOc1cc(OC)c2c(=O)cc(-c3ccc(O)c(O)c3)oc2c1OC` was tested, and the IC50 was 33 nM.
With `CCCCCCCCCCCCCCCCOc1c(OC)cc2oc(-c3ccc(OC(C)=O)c(OC(C)=O)c3)cc(=O)c2c1OC` the IC50 was 10000 nM.
In the case of `CCCCCCCCCCCCOc1cc(O)c2c(=O)cc(-c3ccc(O)c(O)c3)oc2c1OC`, the IC50 is reported as 180 nM.
In the case of `CCCCCCCCCCCCCCOc1c(OC)cc2oc(-c3ccc(O)c(O)c3)cc(=O)c2c1O`, the IC50 is reported as 10000 nM.
`CCCCCCCCCCCCCCOc1c(OC)cc2oc(-c3ccc(OC(C)=O)c(OC(C)=O)c3)cc(=O)c2c1OC` gave an IC50 of 10000 nM.
`CCCCCCCCOc1c(OC)cc2oc(-c3ccc(O)c(O)c3)cc(=O)c2c1O` showed an IC50 of 11 nM.
`COc1cc2oc(-c3ccc(O)c(O)c3)cc(=O)c2c(O)c1OCCC(C)C` showed an IC50 of 9 nM.
For `CCCCCCCCOc1c(OC)cc2oc(-c3ccc(OC(C)=O)c(OC(C)=O)c3)cc(=O)c2c1OC`, the IC50 was 42 nM.
`CCCCCCCCCCCCCCCCOc1c(OC)cc2oc(-c3ccc(O)c(O)c3)cc(=O)c2c1O` gave an IC50 of 10000 nM.
Compound `CCCCOc1c(OC)c(OC)cc2oc(-c3ccc(O)c(O)c3)cc(=O)c12` has an IC50 of 45 nM.
In the case of `CCCCCCCCCCCCOc1cc2oc(-c3ccc(O)c(O)c3)cc(=O)c2c(OC)c1OC`, the IC50 is reported as 100 nM.
`CCCCCCOc1c(OC)cc2oc(-c3ccc(O)c(O)c3)cc(=O)c2c1O` showed an IC50 of 20 nM.
With `CCCCOc1c(OC)cc2oc(-c3ccc(OC(C)=O)c(OC(C)=O)c3)cc(=O)c2c1OC` the IC50 was 100 nM.
`CCCCCCCCCCCCOc1c(OC)cc2oc(-c3ccc(OC(C)=O)c(OC(C)=O)c3)cc(=O)c2c1OC` showed an IC50 of 75 nM.
`CCCCCCCCCCCCOc1c(OC)cc2oc(-c3ccc(O)c(O)c3)cc(=O)c2c1O` gave an IC50 of 26 nM.
`CCCCCCCCCCCCCCCCCCOc1c(OC)cc2oc(-c3ccc(O)c(O)c3)cc(=O)c2c1OC` gave an IC50 of 10000 nM.
`CCCCCCCCCCOc1c(OC)cc2oc(-c3ccc(O)c(O)c3)cc(=O)c2c1OC` showed an IC50 of 17 nM.
In the case of `CCCCCCOc1c(OC)c(OC)cc2oc(-c3ccc(O)c(O)c3)cc(=O)c12`, the IC50 is reported as 15 nM.
`CCCCCOc1c(OC)cc2oc(-c3ccc(OC(C)=O)c(OC(C)=O)c3)cc(=O)c2c1OC` was tested, and the IC50 was 28 nM.
For `CCCCCCCCCCCCCCCCCCOc1c(OC)c(OC)cc2oc(-c3ccc(O)c(O)c3)cc(=O)c12`, the IC50 was 9000 nM.
With `COc1cc2oc(-c3ccc(O)c(O)c3)cc(=O)c2c(OCCC(C)C)c1OC` the IC50 was 16 nM.
For `CCCCOc1c(OC)cc2oc(-c3ccc(O)c(O)c3)cc(=O)c2c1O`, the IC50 was 15 nM.
